From ChEMBL document CHEMBL1154352, “Toll-like receptor 7 selective synthetic oligoribonucleotide agonists: synthesis and structure-activity relationship studies” (J Med Chem, 2009) come the findings set out here.

The structures appear in SMILES notation.

Test [1] concerns the target T1, Toll-like receptor 7 (Homo sapiens) (UniProt Q9NYK1).
T1 sequence (whole entry): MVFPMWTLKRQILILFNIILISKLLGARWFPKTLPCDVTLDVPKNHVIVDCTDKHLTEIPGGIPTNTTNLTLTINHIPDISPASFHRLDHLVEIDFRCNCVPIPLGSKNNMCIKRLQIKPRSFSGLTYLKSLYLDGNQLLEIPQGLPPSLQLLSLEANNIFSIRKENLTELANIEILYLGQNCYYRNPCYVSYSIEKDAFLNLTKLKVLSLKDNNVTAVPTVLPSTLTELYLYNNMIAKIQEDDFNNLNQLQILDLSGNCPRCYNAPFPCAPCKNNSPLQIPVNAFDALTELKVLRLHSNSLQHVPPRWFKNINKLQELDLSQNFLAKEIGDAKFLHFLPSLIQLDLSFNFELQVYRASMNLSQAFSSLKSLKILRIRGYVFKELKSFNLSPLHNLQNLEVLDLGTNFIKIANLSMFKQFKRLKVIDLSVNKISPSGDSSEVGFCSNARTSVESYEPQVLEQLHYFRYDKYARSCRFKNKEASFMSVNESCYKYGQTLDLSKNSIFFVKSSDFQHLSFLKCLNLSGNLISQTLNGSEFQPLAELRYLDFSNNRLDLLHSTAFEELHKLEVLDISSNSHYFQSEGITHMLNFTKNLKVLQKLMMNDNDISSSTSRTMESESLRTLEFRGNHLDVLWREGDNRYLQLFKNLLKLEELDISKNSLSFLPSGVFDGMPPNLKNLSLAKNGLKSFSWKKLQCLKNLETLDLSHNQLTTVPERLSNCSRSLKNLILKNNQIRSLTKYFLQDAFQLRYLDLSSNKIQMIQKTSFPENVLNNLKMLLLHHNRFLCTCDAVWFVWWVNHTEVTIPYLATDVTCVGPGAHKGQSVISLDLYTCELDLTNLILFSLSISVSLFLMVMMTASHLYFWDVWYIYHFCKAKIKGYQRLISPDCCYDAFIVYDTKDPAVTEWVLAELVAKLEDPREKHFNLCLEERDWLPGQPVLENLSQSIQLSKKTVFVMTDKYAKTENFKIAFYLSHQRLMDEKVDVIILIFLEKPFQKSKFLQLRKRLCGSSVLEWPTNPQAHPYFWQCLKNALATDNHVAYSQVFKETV
Put plainly: Activation of human TLR7 expressed in HEK293XL assessed as fold induction of NF-kappaB activity at 50 ug/ml after 18 hrs by reporter gene assay relative to control. The procedure, abridged:
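HEK293 cells stably expressing human TLR7 or TLR8, transiently transfected with SEAP reporter plasmid; medium replaced, SIMRA compounds added, 18 h incubation. Supernatant SEAP measured by QuantiBlue; expressed as fold increase in NF-κB activity over PBS control. Tabulated data at 50 μg/mL, representative of three independent experiments.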

For the next test, the species on record is Homo sapiens. In words: Ratio of human TLR7 activity to human TLR8 activity. The procedure, abridged:
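TLR7/TLR8 ratio computed from fold NF-κB (SEAP reporter) activation in HEK293 cells stably expressing human TLR7 versus TLR8, compounds at 50 μg/mL, 18 h exposure; representative of three independent experiments.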

With `Nc1ccn([C@@H]2O[C@H](COP(=O)(S)O[C@H]3[C@@H](O)[C@H](n4cnc5c(N)ncnc54)O[C@@H]3CO)[C@@H](OP(=O)(S)OC[C@H]3O[C@@H](n4ccc(=O)[nH]c4=O)[C@H](O)[C@@H]3OP(=O)(S)OC[C@H]3O[C@@H](n4ccc5c(=O)[nH]c(N)nc54)[C@H](O)[C@@H]3OP(=O)(S)OC[C@H]3O[C@@H](n4cnc5c(N)ncnc54)[C@H](O)[C@@H]3OP(=O)(S)OC[C@H]3O[C@@H](n4ccc5c(=O)[nH]c(N)nc54)[C@H](O)[C@@H]3OP(=O)(S)OC[C@H]3O[C@@H](n4cnc5c(N)ncnc54)[C@H](O)[C@@H]3OP(=O)(S)OC[C@H]3O[C@@H](n4ccc5c(=O)[nH]c(N)nc54)[C@H](O)[C@@H]3OP(=O)(S)OC[C@H]3O[C@@H](n4ccc(N)nc4=O)[C@H](O)[C@@H]3OP(=O)(S)OC[C@H]3O[C@@H](n4ccc(=O)[nH]c4=O)[C@H](O)[C@@H]3OP(=O)(S)OC[C@H]3O[C@@H](n4ccc(=O)[nH]c4=O)[C@H](O)[C@@H]3OP(=O)(S)OCC(O)COP(=O)(S)O[C@H]3[C@@H](O)[C@H](n4ccc(=O)[nH]c4=O)O[C@@H]3COP(=O)(S)O[C@H]3[C@@H](O)[C@H](n4ccc(=O)[nH]c4=O)O[C@@H]3COP(=O)(S)O[C@H]3[C@@H](O)[C@H](n4ccc(N)nc4=O)O[C@@H]3COP(=O)(S)O[C@H]3[C@@H](O)[C@H](n4ccc5c(=O)[nH]c(N)nc54)O[C@@H]3COP(=O)(S)O[C@H]3[C@@H](O)[C@H](n4cnc5c(N)ncnc54)O[C@@H]3COP(=O)(S)O[C@H]3[C@@H](O)[C@H](n4ccc5c(=O)[nH]c(N)nc54)O[C@@H]3COP(=O)(S)O[C@H]3[C@@H](O)[C@H](n4cnc5c(N)nc(N)nc54)O[C@@H]3COP(=O)(S)O[C@H]3[C@@H](O)[C@H](n4ccc5c(=O)[nH]c(N)nc54)O[C@@H]3COP(=O)(S)O[C@H]3[C@@H](O)[C@H](n4ccc(=O)[nH]c4=O)O[C@@H]3COP(=O)(S)O[C@H]3[C@@H](O)[C@H](n4ccc(N)nc4=O)O[C@@H]3COP(=O)(S)O[C@H]3[C@@H](O)[C@H](n4cnc5c(N)ncnc54)O[C@@H]3CO)[C@H]2O)c(=O)n1` (stereo partly drawn), in test [1], the fold change (FC) came out at 16.8. The Ratio in the test filed under Homo sapiens came out at 7.

Turning to `Nc1ccn([C@@H]2O[C@H](COP(=O)(S)O[C@H]3[C@@H](O)[C@H](n4cnc5c(N)ncnc54)O[C@@H]3COP(=O)(S)O[C@H]3[C@@H](O)[C@H](n4cnc5c(N)ncnc54)O[C@@H]3CO)[C@@H](OP(=O)(S)OC[C@H]3O[C@@H](n4ccc(=O)[nH]c4=O)[C@H](O)[C@@H]3OP(=O)(S)OC[C@H]3O[C@@H](n4ccc5c(=O)[nH]c(N)nc54)[C@H](O)[C@@H]3OP(=O)(S)OC[C@H]3O[C@@H](n4cnc5c(N)ncnc54)[C@H](O)[C@@H]3OP(=O)(S)OC[C@H]3O[C@@H](n4cnc5c(N)ncnc54)[C@H](O)[C@@H]3OP(=O)(S)OC[C@H]3O[C@@H](n4ccc5c(=O)[nH]c(N)nc54)[C@H](O)[C@@H]3OP(=O)(S)OC[C@H]3O[C@@H](n4ccc(N)nc4=O)[C@H](O)[C@@H]3OP(=O)(S)OC[C@H]3O[C@@H](n4ccc(=O)[nH]c4=O)[C@H](O)[C@@H]3OP(=O)(S)OC[C@H]3O[C@@H](n4ccc(=O)[nH]c4=O)[C@H](O)[C@@H]3OP(=O)(S)OCC(O)COP(=O)(S)O[C@H]3[C@@H](O)[C@H](n4ccc(=O)[nH]c4=O)O[C@@H]3COP(=O)(S)O[C@H]3[C@@H](O)[C@H](n4ccc(=O)[nH]c4=O)O[C@@H]3COP(=O)(S)O[C@H]3[C@@H](O)[C@H](n4ccc(N)nc4=O)O[C@@H]3COP(=O)(S)O[C@H]3[C@@H](O)[C@H](n4ccc5c(=O)[nH]c(N)nc54)O[C@@H]3COP(=O)(S)O[C@H]3[C@@H](O)[C@H](n4cnc5c(N)ncnc54)O[C@@H]3COP(=O)(S)O[C@H]3[C@@H](O)[C@H](n4cnc5c(N)ncnc54)O[C@@H]3COP(=O)(S)O[C@H]3[C@@H](O)[C@H](n4ccc5c(=O)[nH]c(N)nc54)O[C@@H]3COP(=O)(S)O[C@H]3[C@@H](O)[C@H](n4ccc(=O)[nH]c4=O)O[C@@H]3COP(=O)(S)O[C@H]3[C@@H](O)[C@H](n4ccc(N)nc4=O)O[C@@H]3COP(=O)(S)O[C@H]3[C@@H](O)[C@H](n4cnc5c(N)ncnc54)O[C@@H]3COP(=O)(S)O[C@H]3[C@@H](O)[C@H](n4cnc5c(N)ncnc54)O[C@@H]3CO)[C@H]2O)c(=O)n1` (stereo partly drawn), the fold change (FC) in test [1] stood at 29.5. In the test filed under Homo sapiens, the Ratio stood at 29.5.

Turning to `Nc1ccn([C@@H]2O[C@H](COP(=O)(S)O[C@H]3[C@@H](O)[C@H](n4cnc5c(N)ncnc54)O[C@@H]3COP(=O)(S)O[C@H]3[C@@H](O)[C@H](n4cnc5c(N)ncnc54)O[C@@H]3CO)[C@@H](OP(=O)(S)OC[C@H]3O[C@@H](n4ccc(=O)[nH]c4=O)[C@H](O)[C@@H]3OP(=O)(S)OC[C@H]3O[C@@H](n4ccc5c(=O)[nH]c(N)nc54)[C@H](O)[C@@H]3OP(=O)(S)OC[C@H]3O[C@@H](n4cnc5c(N)ncnc54)[C@H](O)[C@@H]3OP(=O)(S)OC[C@H]3O[C@@H](n4cnc5c(N)ncnc54)[C@H](O)[C@@H]3OP(=O)(S)OC[C@H]3O[C@@H](n4ccc5c(=O)[nH]c(N)nc54)[C@H](O)[C@@H]3OP(=O)(S)OC[C@H]3O[C@@H](n4ccc(N)nc4=O)[C@H](O)[C@@H]3OP(=O)(S)OC[C@H]3O[C@@H](n4ccc(=O)[nH]c4=O)[C@H](O)[C@@H]3OP(=O)(S)OC[C@H]3O[C@@H](n4ccc5c(=O)[nH]c(N)nc54)[C@H](O)[C@@H]3OP(=O)(S)OCC(O)COP(=O)(S)O[C@H]3[C@@H](O)[C@H](n4ccc5c(=O)[nH]c(N)nc54)O[C@@H]3COP(=O)(S)O[C@H]3[C@@H](O)[C@H](n4ccc(=O)[nH]c4=O)O[C@@H]3COP(=O)(S)O[C@H]3[C@@H](O)[C@H](n4ccc(N)nc4=O)O[C@@H]3COP(=O)(S)O[C@H]3[C@@H](O)[C@H](n4ccc5c(=O)[nH]c(N)nc54)O[C@@H]3COP(=O)(S)O[C@H]3[C@@H](O)[C@H](n4cnc5c(N)ncnc54)O[C@@H]3COP(=O)(S)O[C@H]3[C@@H](O)[C@H](n4cnc5c(N)ncnc54)O[C@@H]3COP(=O)(S)O[C@H]3[C@@H](O)[C@H](n4ccc5c(=O)[nH]c(N)nc54)O[C@@H]3COP(=O)(S)O[C@H]3[C@@H](O)[C@H](n4ccc(=O)[nH]c4=O)O[C@@H]3COP(=O)(S)O[C@H]3[C@@H](O)[C@H](n4ccc(N)nc4=O)O[C@@H]3COP(=O)(S)O[C@H]3[C@@H](O)[C@H](n4cnc5c(N)ncnc54)O[C@@H]3COP(=O)(S)O[C@H]3[C@@H](O)[C@H](n4cnc5c(N)ncnc54)O[C@@H]3CO)[C@H]2O)c(=O)n1` (stereo partly drawn), in test [1], the fold change (FC) came out at 18.4. Further, in the test filed under Homo sapiens, the Ratio was found to be 30.7.

`Nc1ccn([C@@H]2O[C@H](COP(=O)(S)O[C@H]3[C@@H](O)[C@H](n4ccc5c(=O)[nH]c(N)nc54)O[C@@H]3COP(=O)(S)O[C@H]3[C@@H](O)[C@H](n4cnc5c(N)ncnc54)O[C@@H]3COP(=O)(S)O[C@H]3[C@@H](O)[C@H](n4cnc5c(N)ncnc54)O[C@@H]3COP(=O)(S)O[C@H]3[C@@H](O)[C@H](n4ccc5c(=O)[nH]c(N)nc54)O[C@@H]3COP(=O)(S)O[C@H]3[C@@H](O)[C@H](n4ccc(=O)[nH]c4=O)O[C@@H]3COP(=O)(S)O[C@H]3[C@@H](O)[C@H](n4ccc(=O)[nH]c4=O)O[C@@H]3COP(=O)(S)O[C@H]3[C@@H](O)[C@H](n4cnc5c(N)ncnc54)O[C@@H]3COP(=O)(S)O[C@H]3[C@@H](O)[C@H](n4cnc5c(N)ncnc54)O[C@@H]3CO)[C@@H](OP(=O)(S)OC[C@H]3O[C@@H](n4ccc(=O)[nH]c4=O)[C@H](O)[C@@H]3OP(=O)(S)OC[C@H]3O[C@@H](n4ccc(=O)[nH]c4=O)[C@H](O)[C@@H]3OP(=O)(S)OCC(O)COP(=O)(S)O[C@H]3[C@@H](O)[C@H](n4ccc(=O)[nH]c4=O)O[C@@H]3COP(=O)(S)O[C@H]3[C@@H](O)[C@H](n4ccc(=O)[nH]c4=O)O[C@@H]3COP(=O)(S)O[C@H]3[C@@H](O)[C@H](n4ccc(N)nc4=O)O[C@@H]3COP(=O)(S)O[C@H]3[C@@H](O)[C@H](n4ccc5c(=O)[nH]c(N)nc54)O[C@@H]3COP(=O)(S)O[C@H]3[C@@H](O)[C@H](n4cnc5c(N)ncnc54)O[C@@H]3COP(=O)(S)O[C@H]3[C@@H](O)[C@H](n4cnc5c(N)ncnc54)O[C@@H]3COP(=O)(S)O[C@H]3[C@@H](O)[C@H](n4ccc5c(=O)[nH]c(N)nc54)O[C@@H]3COP(=O)(S)O[C@H]3[C@@H](O)[C@H](n4ccc(=O)[nH]c4=O)O[C@@H]3COP(=O)(S)O[C@H]3[C@@H](O)[C@H](n4ccc(=O)[nH]c4=O)O[C@@H]3COP(=O)(S)O[C@H]3[C@@H](O)[C@H](n4cnc5c(N)ncnc54)O[C@@H]3COP(=O)(S)O[C@H]3[C@@H](O)[C@H](n4cnc5c(N)ncnc54)O[C@@H]3CO)[C@H]2O)c(=O)n1` (stereo partly drawn): in test [1], the fold change (FC) was found to be 25. The Ratio in the test listed under Homo sapiens turned out to be 15.6.
